MrgX1 allo act: human MrgX1 positive allosteric modulation, primary screen | B-score at 10 µM | MrgX1-HEK293, Fluo-4 calcium flux, FDSS; hits give high values | 310,000 compounds, 0.63% hits | Q96LB2;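 active means plate-corrected calcium response at least 3 library SD above typical, normal starting fluorescence, not activating the receptor alone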;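 further: compound read alongside a low EC10 to EC30 dose of BAM8-22 agonist; peak minus trough fluorescence over baseline measured at the second addition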
Target sequence (Q96LB2 whole entry, looked up): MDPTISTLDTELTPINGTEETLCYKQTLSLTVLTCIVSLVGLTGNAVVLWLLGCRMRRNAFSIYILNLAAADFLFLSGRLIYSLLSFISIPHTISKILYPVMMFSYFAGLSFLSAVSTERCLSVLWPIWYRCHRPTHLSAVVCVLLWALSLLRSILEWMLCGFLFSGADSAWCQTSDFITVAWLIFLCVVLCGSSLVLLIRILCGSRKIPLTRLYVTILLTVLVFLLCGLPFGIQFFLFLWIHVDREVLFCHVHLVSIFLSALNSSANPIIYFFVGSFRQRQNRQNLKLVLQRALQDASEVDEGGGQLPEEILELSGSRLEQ
MrgX1 antagonist: blocks BAM8-22 activation of human MrgX1 receptor; MRGX1-HEK293 calcium flux, Fluo-4, BAM8-22 antagonism; hits give low values; B-score at 10 µM; 310,000 compounds, 1.3% hits; AID 588676;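 active means calcium-response B-score plate-corrected more than 3 library SD below zero, starting fluorescence within 5 deviations, no agonist response on first addition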;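 further: peak minus trough fluorescence over baseline after final BAM8-22 challenge near maximal dose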
RGS4 block: human RGS4 inhibition. 310,000 compounds, 0.45% hits. B-score at 10 µM. P49798. HEK293 M3R/RGS4 inducible, Fluo-4 calcium flux; hits give high values; triggered by carbachol at its EC20;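 active means B-score, a plate-corrected calcium signal, over three deviations above library mean, with baseline fluorescence within five deviations of library mean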;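 further: RGS4 expression induced by doxycycline in cells with stable M3 receptor; B-score is computed from the integrated fluorescence ratio over baseline after carbachol; higher B-score means a larger calcium signal and so more RGS4 inhibition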
Target sequence (P49798 whole entry, looked up): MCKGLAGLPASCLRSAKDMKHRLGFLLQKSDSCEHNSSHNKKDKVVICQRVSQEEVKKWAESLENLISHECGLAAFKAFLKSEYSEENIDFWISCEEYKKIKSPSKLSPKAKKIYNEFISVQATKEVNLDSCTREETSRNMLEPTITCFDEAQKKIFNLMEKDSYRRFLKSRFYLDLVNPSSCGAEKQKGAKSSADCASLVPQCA
RGS4 pot: potentiators or activators of RGS4; B-score at 10 µM; 310,000 compounds, 0.92% hits; AID 463111; HEK293 M3R/inducible RGS4, carbachol calcium flux Fluo4; hits give low values;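 active means B-score of the integrated calcium signal more than 4 SD below the library mean, with starting fluorescence not abnormally high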;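 further: negative B-score means reduced calcium response which marks RGS4 activation or potentiation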
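Test system: HEK293 cells with stable M3R and inducible RGS4; also added: carbachol at ECmax as muscarinic agonist stimulus; schedule: dye loading 30 min 37 °C, buffer rest 30 min RT; technique: kinetic calcium fluorescence imaging with Fluo4-AM dye, 2 µM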
MrgX1 ag: activates human MrgX1 receptor signaling; Q96LB2; MrgX1-HEK293 cells, Fluo-4 calcium fluorescence, agonist mode; hits give high values; B-score at 10 µM; 310,000 compounds, 0.44% hits; AID 588627;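 active means calcium response B-score plate-corrected fluorescence ratio at least 3 library SD, with starting fluorescence B-score inside 5 SD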
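Test system: Stable human MrgX1 HEK293 cell line | Schedule: Overnight plating before 1 h dye loading | Read-out basis: Baseline-normalised fluorescence change ratio, B-scored | Detection: Kinetic calcium dye fluorescence, Fluo-4 NW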
* marks the source's active call; other numbers are inactive results. Rows were chosen to be rich in hits. Some 3.5% of all compounds tested hit in one or more screens of this group.

Screening O=C(O)CC/C(=N\Nc1ccc([N+](=O)[O-])cc1)c1ccccc1 returned MrgX1 allo act inactive, MrgX1 antagonist -5.9*, RGS4 block inactive, RGS4 pot inactive and MrgX1 ag inactive.
`Cc1ccc2[nH]c3c(c2c1)CN(C(=O)CN1CCN(c2cccc(C)c2C)CC1)CC3` gave MrgX1 allo act inactive, MrgX1 antagonist inactive, RGS4 block inactive, RGS4 pot inactive and MrgX1 ag inactive.
For CSCC[C@H](NC(=O)N1CCn2c1nc1ccccc12)C(=O)N[C@H](Cc1ccccc1)C(=O)O the results were MrgX1 allo act inactive, MrgX1 antagonist -7.6*, RGS4 block inactive, RGS4 pot inactive and MrgX1 ag inactive.
Screening COCCn1c(SCCOc2ccccc2)nc2ccccc2c1=O returned MrgX1 allo act inactive, MrgX1 antagonist inactive, RGS4 block inactive, RGS4 pot inactive and MrgX1 ag inactive.
Screening O=C(O)COc1cccc(/C=C2/SC(=S)N(Cc3ccccc3)C2=O)c1 returned MrgX1 allo act inactive, MrgX1 antagonist inactive, RGS4 block 5.7*, RGS4 pot inactive and MrgX1 ag inactive.
O=C(NCCCC1CCCC1)C1CCC(=O)N(Cc2cccc(C(F)(F)F)c2)C1 (stereo not drawn) was read as MrgX1 allo act inactive, MrgX1 antagonist inactive, RGS4 block inactive, RGS4 pot inactive and MrgX1 ag inactive.
For COc1ccc(CCN2C(=O)CSC2=Nc2ccc(C(C)C)cc2)cc1OC the results were MrgX1 allo act inactive, MrgX1 antagonist inactive, RGS4 block inactive, RGS4 pot -7.2* and MrgX1 ag inactive.
Screening O=S(=O)(c1ccc(N2CCC(c3ccc(Cl)cc3)=N2)cc1)N(CCO)CCO returned MrgX1 allo act inactive, MrgX1 antagonist inactive, RGS4 block inactive, RGS4 pot inactive and MrgX1 ag inactive.
Cc1ccccc1C(C(=O)NC1CCCC1)N(C(=O)CNC(=O)c1ccco1)c1cccnc1 (stereo not drawn) was read as MrgX1 allo act inactive, MrgX1 antagonist inactive, RGS4 block inactive, RGS4 pot inactive and MrgX1 ag inactive.
Screening CCCOc1cccc(-c2cc(C(=O)N/N=C/c3cccnc3)c3ccccc3n2)c1 returned MrgX1 allo act inactive, MrgX1 antagonist inactive, RGS4 block inactive, RGS4 pot -8.1* and MrgX1 ag inactive.
Screening CC(/C=N/NC(=O)c1ccc2nc(C)[nH]c2c1)=C\c1ccccc1 returned MrgX1 allo act 6.7*, MrgX1 antagonist inactive, RGS4 block inactive, RGS4 pot inactive and MrgX1 ag inactive.
CCOc1ccc(N(CC)C(=O)Cc2c(C(=O)O)n(C)c3ccccc23)cc1 was read as MrgX1 allo act inactive, MrgX1 antagonist inactive, RGS4 block inactive, RGS4 pot inactive and MrgX1 ag inactive.
`Cc1sccc1C1C(C#N)=C(N)SC(N)=C1C#N` gave MrgX1 allo act inactive, MrgX1 antagonist inactive, RGS4 block inactive, RGS4 pot inactive and MrgX1 ag inactive.
CC(C)(C)CN1CCN(Cc2c[nH]c3ccccc23)CC1CCO (stereo not drawn) was read as MrgX1 allo act inactive, MrgX1 antagonist inactive, RGS4 block inactive, RGS4 pot inactive and MrgX1 ag inactive.
Cc1c(C(=O)OC(C)C(C)C[N+](C)(C)C)oc2ccccc12 (stereo not drawn) was read as MrgX1 allo act inactive, MrgX1 antagonist inactive, RGS4 block inactive, RGS4 pot -8.4* and MrgX1 ag inactive.
For CCS(=O)(=O)C1=NN2C(=N)/C(=C\c3ccc(OC(=O)c4ccco4)c(Br)c3)C(=O)N=C2S1 the results were MrgX1 allo act inactive, MrgX1 antagonist inactive, RGS4 block inactive, RGS4 pot inactive and MrgX1 ag 73*.
For C=CCSc1nnc(C)c(/C=C/Nc2ccc(Cl)cc2)n1 the results were MrgX1 allo act inactive, MrgX1 antagonist inactive, RGS4 block inactive, RGS4 pot -7.5* and MrgX1 ag inactive.
For Cc1ccc(C(=O)NC2CCC(C)CC2)o1 (stereo not drawn) the results were MrgX1 allo act inactive, MrgX1 antagonist inactive, RGS4 block inactive, RGS4 pot inactive and MrgX1 ag inactive.
`CCCCn1c(C(C)NC(=O)CC)nc2ccccc21` (stereo not drawn) gave MrgX1 allo act inactive, MrgX1 antagonist inactive, RGS4 block inactive, RGS4 pot inactive and MrgX1 ag inactive.
CCCN(CCC)CCNC(=O)c1cc2c(-c3ccc(Cl)cc3)nn(C)c2s1 was read as MrgX1 allo act inactive, MrgX1 antagonist inactive, RGS4 block inactive, RGS4 pot -7.2* and MrgX1 ag inactive.
CN(C)C1=NC[C@H](Cc2ccccc2)N1CC1CCC(C(C)(C)C)CC1 (stereo partly drawn) was read as MrgX1 allo act inactive, MrgX1 antagonist -6.2*, RGS4 block inactive, RGS4 pot inactive and MrgX1 ag inactive.
For O=[N+]([O-])c1ccc(NC(=S)NCc2ccncc2)cc1 the results were MrgX1 allo act inactive, MrgX1 antagonist -4.7*, RGS4 block inactive, RGS4 pot inactive and MrgX1 ag inactive.
CC1CCC(NC(=O)CC(NC(N)=O)c2ccccc2Cl)CC1 (stereo not drawn) was read as MrgX1 allo act inactive, MrgX1 antagonist inactive, RGS4 block inactive, RGS4 pot inactive and MrgX1 ag inactive.
`CN1CCN(NC(=O)Nc2cc(Cl)cc(Cl)c2)CC1` gave MrgX1 allo act inactive, MrgX1 antagonist inactive, RGS4 block inactive, RGS4 pot inactive and MrgX1 ag inactive.
Screening O=C(CO/N=C1\CCCc2nonc21)Nc1ccc(Br)cc1 returned MrgX1 allo act inactive, MrgX1 antagonist inactive, RGS4 block inactive, RGS4 pot inactive and MrgX1 ag inactive.
For CCCCCCCCCCOC(=O)Cn1c(COc2cccc(C)c2)[n+](C)c2ccccc21 the results were MrgX1 allo act inactive, MrgX1 antagonist -5.9*, RGS4 block inactive, RGS4 pot -8.5* and MrgX1 ag inactive.
`Cc1c(C(=O)N2CCN(Cc3ccc4c(c3)OCO4)CC2)sc2ncnc(N3CCN(c4ccccc4F)CC3)c12` gave MrgX1 allo act inactive, MrgX1 antagonist -5.4*, RGS4 block inactive, RGS4 pot inactive and MrgX1 ag inactive.
Screening CC(C)Oc1ccc(/C(O)=C2/C(=O)C(=O)N(CCN(C)C)C2c2cccs2)cc1 (stereo not drawn) returned MrgX1 allo act inactive, MrgX1 antagonist inactive, RGS4 block inactive, RGS4 pot inactive and MrgX1 ag inactive.
Cc1cccc(N2CCN(C(=O)c3ccc4nc(-c5ccco5)c(-c5ccco5)nc4c3)CC2C)c1 (stereo not drawn) was read as MrgX1 allo act inactive, MrgX1 antagonist -7.6*, RGS4 block inactive, RGS4 pot inactive and MrgX1 ag inactive.
`COc1ccc2c(c1)[nH]c1c(N3CCN(Cc4ccc5c(c4)OCO5)CC3)ncnc12` gave MrgX1 allo act inactive, MrgX1 antagonist -6.1*, RGS4 block inactive, RGS4 pot inactive and MrgX1 ag inactive.
